# A selection: hits, their analogues and other compounds. The true share with any hit is near 4.6%.
# CHO parental Ca: counter-screen: ATP calcium response change in parental CHO cells. inhibition, % at 5.6 µM. parental CHO-K1, ATP-induced calcium, Fluo-8 fluorescence. AID 463079. 330,000 compounds, 0.63% hits;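 active means inhibition above that plate's mean sample inhibition plus 3 SD, cut at about 26% in these data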;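 further: 0% = ATP-challenged DMSO wells and 100% = DMSO wells without ATP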
#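 Assay system: parental CHO cells; Read-out basis: percent inhibition of ATP-evoked calcium rise, normalized to controls; Benchmarks: ATP and no-ATP DMSO wells; Compound dosing: single nominal dose of 5.6 µM per compound; Signal: Fluo-8 calcium dye fluorescence; Also added: ATP as calcium-mobilizing challenge; Repeats: singlicate.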
# GPR7 antag: human neuropeptides B/W receptor 1 antagonism; GPR7-expressing cells, fluorescence antagonist assay; 290,000 compounds, 1.1% hits; inhibition, % at 4.4 µM; in the data active means inhibition above about 16%, passing the limit was not always enough;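 further: cells stimulated with the agonist NPW; 0% = agonist with vehicle and 100% = vehicle without agonist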
# Target sequence (P48145 whole entry, looked up): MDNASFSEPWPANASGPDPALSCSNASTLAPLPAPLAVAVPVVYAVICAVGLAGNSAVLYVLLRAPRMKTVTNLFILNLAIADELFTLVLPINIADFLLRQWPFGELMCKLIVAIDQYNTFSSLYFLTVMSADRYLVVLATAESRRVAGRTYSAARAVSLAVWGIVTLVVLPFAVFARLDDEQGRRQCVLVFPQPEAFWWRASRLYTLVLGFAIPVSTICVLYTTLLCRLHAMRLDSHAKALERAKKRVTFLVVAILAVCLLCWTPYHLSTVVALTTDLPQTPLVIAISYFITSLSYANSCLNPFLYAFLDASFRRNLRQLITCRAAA
# TAAR1 antag: antagonists of human TAAR1; inhibition, % at 3 µM; 360,000 compounds, 1.5% hits; CHO RD-HGA16 TAAR1, Fluo-8 calcium fluorescence, antagonist; Q96RJ0;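 active means inhibition above a per-plate cutoff, the mean inhibition of test compounds on that plate plus 3 SD, cut at about 49% in these data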;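 further: 0% = DMSO plus EC80 beta-PEA response and 100% = DMSO alone without agonist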
# Target sequence (Q96RJ0 whole entry, looked up): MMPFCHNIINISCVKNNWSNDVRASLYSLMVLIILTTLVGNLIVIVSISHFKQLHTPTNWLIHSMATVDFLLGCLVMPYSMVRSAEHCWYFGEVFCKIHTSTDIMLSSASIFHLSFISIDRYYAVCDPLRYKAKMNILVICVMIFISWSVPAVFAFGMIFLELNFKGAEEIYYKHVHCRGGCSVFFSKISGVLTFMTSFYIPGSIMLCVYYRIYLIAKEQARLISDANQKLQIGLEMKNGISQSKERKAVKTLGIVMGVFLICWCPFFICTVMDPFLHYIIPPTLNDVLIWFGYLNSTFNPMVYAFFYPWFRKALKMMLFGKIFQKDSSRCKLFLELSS
#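 Test system – hTAAR1-expressing CHO RD-HGA16 cells, Gα16-coupled · Reagent – β-PEA at EC80 concentration, post-compound challenge · Compound dosing – 3 µM, single point · Timing – 140 s kinetic read after compound, 140 s after agonist · Detection – Fluo-8 intracellular calcium dye fluorescence, real-time kinetic reads · Control set – DMSO and EC80 PEA controls · Repeats – n of 1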
# OX1R antag-1: antagonists of human orexin 1 receptor. O43613. CHO/OX1R cells, Fluo-8 calcium fluorescence, orexin A. inhibition, % at 5 µM. 330,000 compounds, 0.43% hits. AID 434989;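 active means inhibition above its plate's threshold, mean inhibition of all tested compounds on the plate plus 3 SD, cut at about 37% in these data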;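 further: 0% = orexin A challenge wells and 100% = SB-334867-A antagonist wells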
# TAAR1 ag: human TAAR1 agonism; CHO RD-HGA16 TAAR1, Fluo-8 calcium fluorescence; vehicle wells 0%, saturating PEA agonist 100%; AID 624467; activation, % at 3 µM; 360,000 compounds, 0.99% hits;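 active means activation above the mean activation of all test compounds in the run plus 3 SD, cut at about 38% in these data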
#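 test system = CHO RD-HGA16 cells carrying human TAAR1 plus Gα16 | schedule = 17-24 h seeding, 75 min 37 °C dye, 30 min RT | compound dosing = 3 µM single concentration | control set = DMSO and PEA EC100 | replicates = n 1 | signal = Fluo-8 fluorescence, 5 s baseline then 140 s kinetic read | measure = percent activation vs PEA EC100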
# OX1R antag-2: blocks the human orexin 1 receptor. OX1R-expressing cells, FRET antagonist read-out. inhibition, % at 6.6 µM. O43613. 330,000 compounds, 1.8% hits; in the data active means inhibition mostly above about 38%, no sharp cut-off; inactive means mostly below about 40%;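 further: 0% = agonist challenge alone and 100% = reference antagonist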
# TAAR1 ag conf: human TAAR1 agonism, confirmed; shares compounds with TAAR1 ag; CHO RD-HGA16 TAAR1, Fluo-8 calcium fluorescence; scaled: DMSO 0%, maximal phenethylamine 100%; activation, % at 3 µM; 2,400 compounds, 82% hits;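 active means activation above a cutoff set at the run's mean compound activation plus 3 SD, cut at about 39% in these data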
# Ga16 nonsel ag: nonselective agonist in parental cells, TAAR1 agonist counter-screen; activation, % at 3 µM; 2,400 compounds, 50% hits; AID 651787; CHO-Ga16 parental, Fluo-8 calcium fluorescence; normalized to maximal ATP response, DMSO zero; shares compounds with TAAR1 ag;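 active means activation above the run cutoff, the mean activation over all tested wells plus 3 SD, cut at about 12% in these data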;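 further: 0% = DMSO wells and 100% = maximal ATP response on the peak over basal ratio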
# TAAR1 desens: human TAAR1 agonist that also desensitizes the receptor. shares compounds with TAAR1 ag. CHO RD-HGA16 hTAAR1, Fluo-8 calcium, beta-PEA response inhibition. inhibition, % at 3 µM. 2,400 compounds, 46% hits;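 active means inhibition above the run cutoff, the mean inhibition of all test compounds plus 3 SD, cut at about 49% in these data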;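 further: beta-PEA stimulus applied at its EC80; loss of beta-PEA calcium signal after compound pretreatment read as receptor desensitization; 0% = DMSO with beta-PEA at EC80 and 100% = DMSO alone without agonist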
# Ga16 antag count: nonselective Ga16 antagonism, counter-screen; shares compounds with TAAR1 ag; CHO-Ga16 ATP-induced calcium, Fluo-8 fluorescence; inhibition, % at 3 µM; 2,400 compounds, 39% hits;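 active means inhibition above the plate's mean compound inhibition plus 3 SD, computed per plate, cut at about 22% in these data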;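 further: 0% = EC80 ATP with DMSO and 100% = DMSO wells without ATP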
# * hit, by the source's call; / = no result shown.
SMILES,CHO parental Ca,GPR7 antag,TAAR1 antag,OX1R antag-1,TAAR1 ag,OX1R antag-2,TAAR1 ag conf,Ga16 nonsel ag,TAAR1 desens,Ga16 antag count
CC(C)(C)NC(=O)NC(=O)CN1CC=C(c2ccccc2)CC1,-19,-13,-1,-34,-1,13,/,/,/,/
COc1ccc(CN2CCCC(C(=O)c3ccc(Cl)cc3)C2)c(OC)c1 (stereo not drawn),-24,-13,-2,-23,4,5,/,/,/,/
COc1ccc(-c2cc(=NCCCCCC(=O)O)c3cc(C)ccc3o2)cc1,/,5,-1,/,0,/,/,/,/,/
Cc1ccc(N(C)C(=O)Oc2cccc3cccnc23)cc1,-14,9,-16,-15,5,18,/,/,/,/
CN1/C(=C\C=C2C(=O)NC(=S)NC2=O)C(C)(C)c2ccccc21,/,4,95*,/,308*,/,191*,208*,90*,92*
NCCc1ccc(O)cc1,10,-6,89*,4,118*,10,99*,3,94*,1
O=C1C2CC=CCC2C(=O)N1SC(Cl)(Cl)Cl (stereo not drawn),/,/,54*,/,57*,/,43*,26*,55*,49*
COC(=O)c1ccc(CN2CCN(Cc3ccccc3)CC2)cc1,-10,-9,-1,-10,6,12,/,/,/,/
CCCCN1C(=O)/C(=C/C=C/c2ccco2)C(=O)NC1=S,/,-3,15,/,18,/,/,/,/,/
COc1ccc(CNCCc2cccc(F)c2)c2ccccc12,/,17,/,/,/,/,/,/,/,/
Cc1cc(C)cc(N2C(=O)NC(=O)/C(=C\C=C\c3ccco3)C2=O)c1,-11,3,23,1,50*,10,72*,47*,40,16
COc1ccc(CCNC(=O)c2c(N)n(CCN3CCOCC3)c3nc4ccccc4nc23)cc1,-19,-17,48,-30,16,45,/,/,/,/
COC(=O)C1=C(c2ccccc2OCc2ccccc2)C[C@@H]2CC[C@H]1N2C(=O)NCc1ccc(C(F)(F)F)cc1,-34,/,33,-4,2,10,/,/,/,/
CCC(=NCc1ccco1)c1c(O)n(C)c(=O)n(C)c1=O,-10,-10,-15,12,21,6,/,/,/,/
COc1ccc2c(CCN)c[nH]c2c1,-9,12,6,-14,52*,11,80*,1,45,10
C=CCn1c(O)c(C(CC)=NCCc2ccccc2)c(=O)[nH]c1=O,-9,-12,30,-31,74*,19,78*,5,40,5
O=S(=O)(c1ccccc1)N1Cc2ccccc2-n2nncc2C1,/,/,2,/,1,/,/,/,/,/
COC(=O)C1=C(c2ccc(S(C)(=O)=O)cc2)C[C@@H]2CC[C@H]1N2C(=O)NCCCOC(C)C,2,/,0,6,1,8,/,/,/,/
CCN1CCC2(CC1)NC(CO)(CO)CO2,0,20,13,6,4,17,/,/,/,/
COc1ccc2[nH]c3c(c2c1)CCNC3,-11,/,-14,-2,44*,2,59*,0,27,5
O=C1NC(=S)NC(=O)C1=Cc1cccc2cc3ccccc3cc12,/,4,-7,/,1,/,/,/,/,/
COC(=O)C1=CCCN(C)C1,-11,0,11,-6,54*,9,88*,1,57*,4
c1ccc(Cc2cnc(N3CCNCC3)nc2)cc1,/,/,-18,/,45*,/,58*,0,19,5
c1ccc2cc(CC3=NCCN3)ccc2c1,-21,-3,66*,-12,87*,17,98*,3,87*,4
C[C@]12CCC3C(CC[C@H]4C[C@H](O)CC[C@]34C)C1CCC2=O (stereo partly drawn),-2,/,22,-11,8,5,/,/,/,/
SMILES,CHO parental Ca,GPR7 antag,TAAR1 antag,OX1R antag-1,TAAR1 ag,OX1R antag-2,TAAR1 ag conf,Ga16 nonsel ag,TAAR1 desens,Ga16 antag count
O=c1[nH]c(=O)n(-c2ccccc2F)c(O)c1/C=C1\C=Nc2ccccc21,3,24,22,4,25,-9,/,/,/,/
Cn1c(NN=O)nc2ccccc21,3,-8,-14,7,9,4,/,/,/,/
C[C@@H]1NCCc2cc(O)c(O)cc21,-9,/,-26,-12,3,15,/,/,/,/
CCc1ccc(N2C(=O)NC(=O)/C(=C\C=C\c3ccco3)C2=O)cc1,-3,-4,42,-8,73*,18,67*,26*,69*,19
c1ccc(CCN2CCC3CCNC3C2)cc1 (stereo not drawn),/,/,-8,/,3,/,/,/,/,/
CCC(=NCCc1ccccc1)c1c(O)n(C)c(=O)n(C)c1=O,2,-8,-3,2,62*,4,61*,10,40,32*
CN1CN(c2ccccc2)C2(CCN(CCCSc3ccccc3NC(=O)/C=C/c3ccccc3)CC2)C1=O,/,/,102*,/,122*,/,125*,97*,107*,97*
CC1C2Cc3ccc(O)cc3C1(C)CCN2CC1CC1 (stereo not drawn),/,/,12,/,1,/,/,/,/,/
COc1cc(OC)c(OC)cc1CNCCc1cccc(F)c1,-15,-6,35,-15,79*,6,78*,12*,36,2
O=c1cc(C(F)(F)F)c2cc3c4c(c2o1)CCCN4CCC3,73*,12,95*,92*,195*,29,89*,112*,70*,75*
CN1CCN(Cc2c(F)cccc2Cl)CC1,/,-6,4,/,4,/,/,/,/,/
N[C@@H]1C[C@H]1c1ccccc1,-10,/,78*,-5,80*,14,99*,10,86*,-2
O=C(NCCN1CCC2(CC1)C(=O)NCN2c1ccccc1)c1cccc(F)c1,/,/,74*,/,60*,/,39*,21*,54*,31*
CS(=O)(=O)c1ccc(C2=C(CNC(=O)c3cccs3)[C@H]3CC[C@@H](C2)N3Cc2ccccc2)cc1,/,/,4,/,1,/,/,/,/,/
COC(=O)C1=C(c2cccc(C#N)c2)C[C@@H]2CC[C@H]1N2C(=O)NCCc1ccccc1,-18,/,-4,-12,22,-1,/,/,/,/
